Screens deposited in PubChem by several laboratories.
PHOSPHO1 block: inhibitors of human PHOSPHO1 phosphatase; Q8TCT1; inhibition, % at 13.3 µM; hit rate 1.1% among 290,000; recombinant PHOSPHO1, absorbance phosphatase assay; in the data active = inhibition above about 60%
PfG6PD inh: PfG6PD (Plasmodium falciparum) enzyme inhibition; hit rate 0.78% among 350,000; inhibition, % at 20 µM; AID 504690; PfGluPho enzyme, NADPH resazurin-diaphorase fluorescence;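 active = inhibition reaching at least a set limit at 20 µM in the primary screen, cut at about 59% in these data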;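 note: 0% = DMSO wells with substrate and 100% = DMSO wells lacking glucose-6-phosphate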
PGE2 EP2 inh: EP2 receptor (human) inhibition; P43116; C6 glioma cells expressing human EP2, cAMP TR-FRET; cells stimulated with saturating PGE2; inhibition, % at 25 µM; hit rate 0.52% among 260,000;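 active = percent inhibition above 40 after rounding to a whole number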;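 note: rat C6 glioma host cells with rolipram phosphodiesterase inhibitor present; the protocol text gives 20 µM as final concentration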
HKDC1 inhibitor: inhibitors of human hexokinase HKDC1; Q2TB90; recombinant HKDC1, G6PDH/diaphorase resazurin coupled fluorescence; inhibition, % at 20 µM; hit rate 0.16% among 340,000;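 active = inhibition above about 35% when tested at 20 µM, limit read from the data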;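 note: plate controls were DMSO wells with enzyme for no effect and DMSO wells lacking enzyme for full effect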
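Test system: recombinant HKDC1 (HK5) hexokinase enzyme, produced in-house / Doses: 20 µM test compound, 1% DMSO / Timing: 90 min, room temperature / Detection: G6PDH/diaphorase-coupled fluorescence, 1 mM NADP, 100 µM resazurin, 525/613 nm / Control set: DMSO wells with and without enzyme mix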
EP2 modulator: modulators of human EP2 prostaglandin E2 receptor; AID 940; induction, % at 25 µM; hit rate 0.83% among 260,000; P43116; EP2-expressing cells, cAMP HTRF FRET, PGE2 co-stimulation;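 active = compounds whose cAMP rise, as percent of the full-agonist control response, exceeds 60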;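 note: rat C6 glioma line stably carrying human EP2 under a CMV promoter; the protocol text gives 20 µM as final concentration; 100% = response of wells given 1 µM PGE2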
Tb hexokinase: blocks Trypanosoma brucei hexokinase 1 activity | AID 1430 | recombinant TbHK1, G6PDH-coupled NADH A340 | inhibition, % at 10 µM | hit rate 0.11% among 220,000;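 active = inhibition of 50% or more in the single-dose primary screen; inactive = inhibition below 50%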
EP2 cAMP induct: human EP2 receptor cAMP induction, negative in counter-screens. calls only at 20 µM (by protocol). AID 1080. C6 glioma EP2 cells, cAMP HTRF induction; plus low (about EC15) PGE2 agonist. hit rate 47% among 1,300. shares compounds with EP2 modulator;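 active = cAMP induction above 50% in the main assay while under 30% in all four parallel counter assays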;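 note: rat C6 glioma cells stably expressing human EP2 receptor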
An asterisk follows results filed as active; i = inactive; nt = no result shown; + = active, no number. Compounds with a hit are over-represented: about 2.5% of the library has one in this group of screens.

SMILES	PHOSPHO1 block	PfG6PD inh	PGE2 EP2 inh	HKDC1 inhibitor	EP2 modulator	Tb hexokinase	EP2 cAMP induct
CCOC(=O)c1c(NC(=O)c2ccccc2Cl)sc(C(=O)OC)c1C	nt	nt	11	nt	23	nt	nt
COc1cc(-c2nn3c(C4CCCCC4)nnc3s2)cc(OC)c1OC	46	15	3	0	-1	0	nt
Cc1ccc2[nH]c3c(=S)nc[nH]c3c2c1	-11	36	12	-4	88*	-6	i
Cc1cc(C)n2nc(-c3sccc3-n3c(C)ccc3C)cc2n1	37	7	7	-2	18	-10	nt
COc1cc(OC)c2c(OC)c(-c3ccc4c(c3)OCO4)c(=O)oc2c1	nt	nt	12	nt	62*	nt	i
CN(CC(=O)Nc1ccccc1-c1ccccc1)Cc1ccccc1Cl	12	8	4	-6	71*	3	+
O=c1c(Cl)c(N2CCN(CCO)CC2)cnn1-c1ccccc1	nt	nt	12	nt	-6	nt	nt
CC1(C)Cc2c(c(N3CCOCC3)nc3sc(C(=O)Nc4ccccc4)c(N)c23)CO1	1	56	nt	-2	nt	nt	nt
CC(C)(CO)CNC(=O)CCc1nnc(C2(c3ccc(Cl)cc3)CCC2)o1	48	5	6	-10	7	2	nt
Cc1ccc(Oc2nc(-c3ccccc3)ncc2S(C)(=O)=O)cc1	33	-2	15	-9	75*	2	i
Cc1ccn2c(Nc3ccccc3C)c(-c3ccccn3)nc2c1	23	49	14	1	66*	-3	i
CCOc1ccccc1Cn1c(=O)oc2ccc(C)cc21	-14	-26	8	-14	77*	7	+
Cc1noc(C)c1CSc1nc2ccccc2c(=O)n1-c1ccccc1	-13	0	15	6	53	1	i
O=c1c2ccccc2c(-c2ccccc2)nn1-c1ccc(Cl)c(Cl)c1	46	18	7	-3	70*	2	i
Cc1cc(C)c2c(-n3cccc3)c(C(=O)O)sc2n1	-3	1	8	-9	21	0	nt
NC(N)=Nc1nc(CSCC/C(N)=N/S(N)(=O)=O)cs1	1	2	12	-5	10	2	i
COCCCNC(=O)/C(C#N)=C1\N=C(NC(=O)c2cccs2)c2ccccc21	45	11	9	-2	-10	-28	nt
Cc1cc(C)c(C#N)c(SCC(=O)Nc2cccc(Cl)c2)n1	nt	nt	8	nt	-10	nt	nt
Fc1ccc(C(c2ccc(F)cc2)N2CCN(C/C=C/c3ccccc3)CC2)cc1	-6	7	8	13	46	6	i
CCOC(=O)c1c(NC(=O)CN2C(=O)NC3(CCCCCC3)C2=O)sc(C)c1-c1ccc(C)cc1	7	-4	13	-11	68*	-12	+
S=c1[nH]nc(-c2ccccc2)n1/N=C/c1ccc(-c2ccccc2Cl)o1	-10	-14	14	-5	78*	-19	+
O=C(Cc1ccccc1)Nc1ccccc1N1CCN(c2ccccc2)CC1	-31	-12	5	7	72*	6	+
CC(=O)c1ccc(S(=O)(=O)NCCCC(=O)NCCc2ccccn2)cc1	-11	-4	0	7	71*	-3	i
CCSc1ccccc1C(=O)Nc1ccc([N+](=O)[O-])cc1OC	41	9	0	-4	66*	-9	i
CCc1cccc2c(/C=C/c3nc(O)c([N+](=O)[O-])c(=O)[nH]3)c[nH]c12	nt	nt	11	nt	-1	nt	nt
SMILES	PHOSPHO1 block	PfG6PD inh	PGE2 EP2 inh	HKDC1 inhibitor	EP2 modulator	Tb hexokinase	EP2 cAMP induct
CCC(c1nnnn1CCc1ccccc1)N(Cc1cc2ccc(C)cc2[nH]c1=O)C1CCCCC1 (stereo not given)	nt	nt	12	nt	40	nt	nt
CCOC(=O)CSc1ncc(OC)c(Sc2ccc(Cl)cc2)n1	0	5	2	-4	52	3	nt
O=[N+]([O-])c1ccc(Sc2ncccn2)c([N+](=O)[O-])c1	24	6	12	5	-14	-53	nt
O=C(Nc1nc(-c2cccs2)c(-c2ccccc2)s1)c1ccco1	12	-4	5	-1	73*	-15	+
COc1ccc(-c2cc(C(F)(F)F)n3nc(C(=O)N(C)Cc4ccccc4)cc3n2)cc1OC	30	23	5	-4	58	-6	i
O=C(O)c1cc(-c2cccc(O)c2)on1	nt	nt	8	nt	17	nt	nt
Cc1ccc(S(=O)(=O)Nc2ccc(Cl)cc2C(=O)c2ccc(F)cc2)cc1	21	-6	20	13	67*	-4	i
CCOC(=O)CCN(Cc1cccs1)S(=O)(=O)c1ccc(F)cc1	10	9	5	-11	43	2	nt
O=C(O)CSc1cc(-c2ccccc2)nc2ccccc12	nt	nt	12	nt	67*	nt	i
O=C1CCC(c2ccccc2)=NN1Cc1c(F)cccc1Cl	34	35	2	1	66*	-1	+
Nc1c(C(=O)c2ccccc2)sc2nsc(SCCN3CCCC3)c12	6	9	6	6	-50	-8	nt
CC(=O)c1ccc(S(=O)(=O)N2CCCC(C)C2)cc1 (stereo not given)	nt	nt	11	nt	-34	nt	nt
CCC(C(=O)O)c1ccccc1 (stereo not given)	nt	nt	15	nt	17	nt	nt
C=CCOc1ccccc1C1C(C(=O)OC)=C(C)NC(C)=C1C(=O)OC	nt	nt	11	nt	1	nt	nt
CCOC(=O)c1c(NC(=O)CC(C)C)sc(C(C)=O)c1C	22	2	6	6	52	-5	i
Cc1ccc2c(c1)-c1nc3ccccc3cc1C2=NC1CCCCC1	-15	6	4	1	70*	-10	i
O=c1[nH]c2ccc(Cl)cc2c(-c2ccccc2)c1N1CCN(c2ccccn2)CC1	7	-2	7	6	73*	-4	i
CCOP(=O)(OCC)c1nc(-c2ccc(Cl)cc2Cl)oc1N1CCCCC1	28	9	3	-1	52	-12	i
CN(C)CCCn1cnn2c3ccccc3nc12	nt	nt	1	nt	-19	nt	nt
Cc1cccnc1N(C(=O)Nc1cccc(Cl)c1)C1=NCC(C)(C)S1	0	-6	3	0	70*	-4	+
Cn1c(=O)c2c(nc(N3CCN(CCO)CC3)n2Cc2ccc(Cl)cc2)n(C)c1=O	nt	nt	20	nt	-17	nt	nt
CCn1c2ccc(Cl)cc2c2nc3ccccc3nc21	8	35	7	-1	55	-14	+
CC[n+]1c(/C=C/c2ccc(N(C)C)cc2)ccc2cc(C)ccc21	nt	nt	20	nt	-67	nt	nt
CCOC(=O)CCN(Cc1sccc1C)S(=O)(=O)c1ccc(F)cc1	-4	-1	2	2	81*	4	i
CCn1c(=NC(=O)CS(=O)(=O)c2ccc(C)cc2)sc2cccc(OC)c21	nt	15	nt	25	nt	nt	nt
Cc1ccc(-c2cc3nn(-c4ccccc4)c(N)c3c(=O)o2)cc1	-14	8	21	4	66*	-2	i
